The record followed here is ChEMBL document CHEMBL5705892, “MK-2206, an allosteric Akt inhibitor, enhances antitumor efficacy by standard chemotherapeutic agents or molecular targeted drugs in vitro and in vivo” (Mol Cancer Ther, 2010).

The structures appear in SMILES notation. Calls of active or inactive are those of the source. The rule behind the calls is not given here.

For one experiment, the system named is HCC827. Nature of the experiment: Antiproliferative activity against human HCC827 cells assessed as reduction in cell proliferation measured after 72 hrs by celltiter-glo assay. The format is functional, cell-based. As to conditions: HCC827, 72 h. The method, boiled down: (§1)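 Cells in RPMI 1640 with 10% heat-inactivated FBS at 37°C and 5% CO₂ were seeded at 2 to 3 × 10³ per well. […] Growth was read as cellular ATP by CellTiter-Glo.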
Background: Cellular ATP, detected with luciferase, serves as a proxy for viable cell number.

Experiment [1] deals with HCC70. Nature of the experiment: Antiproliferative activity against human HCC70 cells assessed as reduction in cell proliferation measured after 72 hrs by celltiter-glo assay. It counts as functional, cell-based. The settings on record: HCC70, 72 h. The method, boiled down:
as §1

For experiment [2], the system named is HCC70. Kind of experiment: Synergistic antiproliferative activity against human HCC70 cells assessed as combination index at ED75 measured after 72 hrs in presence of lapatinib by celltiter-glo assay. The format is functional. The method, boiled down: (§2)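 Cells grown in RPMI 1640 with 10% heat-inactivated FBS at 37°C, 5% CO₂. Seeded at 2 to 3 × 10³ per well; drugs added 24 h later. […] Viability read as cellular ATP by CellTiter-Glo. CI calculated by Chou–Talalay from median-effect plots at ED50, ED75 and ED90.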

Experiment [3] relates to SK-BR-3. Kind of experiment: Synergistic antiproliferative activity against human SK-BR-3 cells assessed as combination index at ED75 measured after 72 hrs in presence of lapatinib by celltiter-glo assay. The format is functional.
For a further experiment, the system named is NCI-H23. Kind of experiment: Synergistic antiproliferative activity against human NCI-H23 cells assessed as combination index at ED90 measured after 72 hrs in presence of erlotinib by celltiter-glo assay. The format is functional.
Experiment [4] addresses RAC-alpha serine/threonine-protein kinase (Homo sapiens) (UniProt P31749). Kind of experiment: Inhibition of AKT in human A-431 cells assessed as reduction in PRAS40 phosphorylation at T246 residue at 5 umol/L measured after 5 hrs in presence of erlotinib by Western blot analysis. It counts as cell-based. As to conditions: dose 5.0 µmol/L. The method, boiled down: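 Cells were lysed in Tris-HCl pH 7.5, 150 mM NaCl, 1% Triton X-100 with protease and phosphatase inhibitors. Lysates were run on SDS-PAGE, transferred to nitrocellulose and probed with phospho-specific antibodies.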

For a further experiment, the system named is NCI-H292. Nature of the experiment: Antitumor activity against human NCI-H292 cells xenografted in CD-1 mouse assessed as tumor growth suppression at 360 mg/kg, po administered once a week for 2 weeks and measured twice a week during compound dosing by caliper method. It counts as functional, organism-based. The method, boiled down:
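Female CD1-nude mice carried s.c. NCI-H292 cells in Matrigel/PBS and were randomized at 0.2 cm³, n = 5. […] MK-2206 (30% Captisol) was given 2 h later at 120 mg/kg po on days 0, 2, 4, 7, 9, 11, or at 360 mg/kg on days 0 and 7. Control received vehicle. Caliper volume twice weekly.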
A general note: In xenograft studies the graft and the host belong to different species.

Experiment [5] concerns NCI-N87. Nature of the experiment: Synergistic antiproliferative activity against human NCI-N87 cells assessed as combination index at ED50 treated 24 hrs prior to lapatinib and measured after 72 hrs by celltiter-glo assay. It counts as functional. The settings on record: time 96 hrs.
The subject of experiment [6] is NCI-N87. Nature of the experiment: Synergistic antiproliferative activity against lapatinib pretreated human NCI-N87 cells assessed as combination index at ED50 measured after 72 hrs by celltiter-glo assay. It counts as functional.
In experiment [7] the test system is NCI-N87. Nature of the experiment: Synergistic antiproliferative activity against lapatinib pretreated human NCI-N87 cells assessed as combination index at ED75 measured after 72 hrs by celltiter-glo assay. It counts as functional.
Experiment [8] deals with HCC70. Kind of experiment: Synergistic antiproliferative activity against human HCC70 cells assessed as combination index at ED75 measured after 96 hrs in presence of lapatinib by celltiter-glo assay. It counts as functional.
The test system of another experiment is MDA-MB-468. Kind of experiment: Synergistic antiproliferative activity against human MDA-MB-468 cells assessed as combination index at ED90 treated 24 hrs prior to lapatinib and measured after 72 hrs by celltiter-glo assay. The format is functional. The settings on record: time 96 hrs.
The test system of experiment [9] is SK-BR-3. Nature of the experiment: Synergistic antiproliferative activity against lapatinib pretreated human SK-BR-3 cells assessed as combination index at ED90 measured after 72 hrs by celltiter-glo assay. It counts as functional.
In experiment [10] the test system is HCC70. Kind of experiment: Induction of apoptosis in human HCC70 cells assessed as increase in caspase-3/7 activity at 3 umol/L measured after 48 hrs in presence of lapatinib by caspase-glo 3/7 assay relative to control. The format is functional. As to conditions: dose 3 µmol/L. The method, boiled down: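 HCC70 cells were grown in RPMI 1640 with 10% heat-inactivated FBS at 37°C in 5% CO₂. They were exposed for 48 h to MK-2206 (0, 0.03, 0.3, 3 µmol/L), with or without lapatinib (0, 1, 3, 5, 10 µmol/L). Caspase-3/7 activity was read by Caspase-Glo 3/7 luminescence and expressed as fold induction over the DMSO vehicle control. The experiment was run twice, and representative data were reported.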

For experiment [11], the target named is RAC-alpha serine/threonine-protein kinase (Homo sapiens) (UniProt P31749). Kind of experiment: Inhibition of AKT phosphorylation at S473 residue in human HCC70 cells at 1 umol/L measured after 3 to 24 hrs in presence of lapatinib by Western blot analysis. It counts as cell-based. The settings on record: dose 1.0 µmol/L, time 3-24 hrs. The method, boiled down:
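HCC70 cells at ~70% confluence were exposed to 10 µmol/L lapatinib, 1 µmol/L MK-2206, or both, for 0, 3, 6, 12 or 24 h. Lysates were prepared in Triton X-100/Tris buffer (pH 7.5) with protease and phosphatase inhibitors. Immunoblots after SDS-PAGE and nitrocellulose transfer were probed for pAkt and pS6.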
In general terms: Immunoblotting shows a protein as a band on a membrane.

Experiment [12] deals with SK-BR-3. Kind of experiment: Synergistic antiproliferative activity against human SK-BR-3 cells assessed as combination index at ED50 measured after 72 hrs in presence of docetaxel by celltiter-glo assay. It counts as functional.
Another experiment deals with ZR-75-1. Nature of the experiment: Synergistic antiproliferative activity against human ZR-75-1 cells assessed as combination index at ED75 measured after 72 hrs in presence of docetaxel by celltiter-glo assay. The format is functional.
The test system of another experiment is MDA-MB-231. Nature of the experiment: Synergistic antiproliferative activity against human MDA-MB-231 cells assessed as combination index at ED75 measured after 72 hrs in presence of docetaxel by celltiter-glo assay. It counts as functional. The method, boiled down: as §2
For experiment [13], the system named is HCC70. Kind of experiment: Synergistic antiproliferative activity against human HCC70 cells assessed as combination index at ED90 measured after 72 hrs in presence of docetaxel by celltiter-glo assay. The format is functional. The method, boiled down:
as §2

For a further experiment, the system named is PC-3. Nature of the experiment: Antitumor activity against human PC-3 cells xenografted in CD1 nude mouse assessed as reduction in tumor volume at 120 mg/kg, po administered 3 times per week for 2 weeks and measured during compound dosing by caliper method. The format is functional, organism-based. The method, boiled down: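 Male CD1-nude mice received s.c. PC-3 cells and were treated from day 25 after implant, at 0.2 cm³, n = 5. Docetaxel (0.73% ethanol in saline) was given at 5 mg/kg i.v. on day 0. MK-2206 (30% Captisol) was given at 120 mg/kg po on days 1, 3, 5, 8, 10, 12. Caliper volume twice weekly.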

Experiment [14] concerns A2780. Kind of experiment: Induction of apoptosis in carboplatin pretreated human A2780 cells assessed as increase in caspase-3/7 activity measured after 24 hrs by caspase-glo 3/7 assay. The format is functional, cell-based. As to conditions: dose 0.0625-1 µM.
In experiment [15] the test system is A2780. Kind of experiment: Cell cycle arrest in human A2780 cells assessed as increase in accumulation of cells at sub-G1 phase measured after 72 hrs in presence of gemcitabine by propidium iodide staining based flow cytometry. The format is functional.
In a further experiment the test system is NCI-H1993. Nature of the experiment: Synergistic antiproliferative activity against human NCI-H1993 cells assessed as combination index at ED25 to ED90 measured after 72 hrs in presence of carboplatin by celltiter-glo assay. The format is functional.
The subject of another experiment is NCI-H441. Nature of the experiment: Synergistic antiproliferative activity against human NCI-H441 cells assessed as combination index at ED25 to ED90 measured after 72 hrs in presence of carboplatin by celltiter-glo assay. The format is functional.

Sequence of RAC-alpha serine/threonine-protein kinase (Homo sapiens) (P31749 whole entry): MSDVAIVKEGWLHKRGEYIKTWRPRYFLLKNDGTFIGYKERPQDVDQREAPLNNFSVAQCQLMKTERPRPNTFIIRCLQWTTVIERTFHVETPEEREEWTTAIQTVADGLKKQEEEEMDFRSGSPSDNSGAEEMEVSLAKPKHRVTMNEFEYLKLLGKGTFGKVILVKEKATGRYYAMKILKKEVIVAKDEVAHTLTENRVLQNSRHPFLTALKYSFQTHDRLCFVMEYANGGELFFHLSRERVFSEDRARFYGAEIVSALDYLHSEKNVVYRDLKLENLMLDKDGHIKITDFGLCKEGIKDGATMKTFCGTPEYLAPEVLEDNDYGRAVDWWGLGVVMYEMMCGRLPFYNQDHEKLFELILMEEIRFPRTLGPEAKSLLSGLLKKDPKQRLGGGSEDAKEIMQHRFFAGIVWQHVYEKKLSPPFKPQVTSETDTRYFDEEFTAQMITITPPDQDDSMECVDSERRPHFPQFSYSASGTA

What is called IC50 is the concentration at which inhibition is half-maximal. On to `Cl.NC1(c2ccc(-c3nc4ccn5c(=O)[nH]nc5c4cc3-c3ccccc3)cc2)CCC1`, for which the 50% inhibitory concentration (IC50) was 4300 nM in the experiment with HCC827 and 300 nM with HCC70 [1]. For the same compound, the CI75 in the experiment with HCC70 [2] is recorded as 0.28; in the experiment on SK-BR-3 [3], 0.19; with NCI-N87 [7] it was 0.18; in the experiment on HCC70 [8], 0.18; in the experiment with ZR-75-1, 0.2; with MDA-MB-231, 0.7. The CI90 with NCI-H23 is 0.68; in the experiment with MDA-MB-468, 0.18; in the experiment with SK-BR-3 [9], 0.18; in the experiment on HCC70 [13], 0.5. The inhibition result in experiment [4] and in [11] was “Active” throughout. Also, the outcome in the experiment on NCI-H292 and in the experiment on PC-3 was Active. Further, the CI50 with NCI-N87 [5] was determined as 0.18; in the experiment on NCI-N87 [6], 0.18; in the experiment with SK-BR-3 [12], 0.8. The “fold change (FC)” value in the experiment with HCC70 [10] is recorded as 7. In addition, the Activity entry with A2780 [14] and with A2780 [15] was “Dose-Dependent Effect” throughout. Also, the CI in the experiment with NCI-H1993 came out at 0.44; in the experiment on NCI-H441 it was 0.46.
